What was measured:
LoVo [1] = experiment: Cytotoxicity activity on LoVo/Dx human adenocarcinoma cell line after 144 hr of drug exposure; format: functional, cell-based
Outline: (§1)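 LoVo (sensitive) and LoVo/Dx (resistant) human colon adenocarcinoma cells seeded at 2.5 × 10^5 cells/mL medium; drug solutions added to culture.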

LoVo [2] = experiment: Cytotoxicity activity on LoVo/Dx human adenocarcinoma cell line after 1 hr of drug exposure; format: functional, cell-based
Outline: (§2)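 LoVo (sensitive) and LoVo/Dx (resistant) human colon adenocarcinoma cells seeded at 2.5 × 10^5 cells/mL medium; drug solutions added to culture. IC50 = drug concentration inhibiting cell growth by 50%, assays in triplicate.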

LoVo [3] = experiment: Cytotoxicity activity on LoVo human adenocarcinoma cell line after 144 hr of drug exposure; format: functional, cell-based; outline: as §1
LoVo [4] = experiment: Cytotoxicity activity on LoVo human adenocarcinoma cell line after 1 hr of drug exposure; format: functional, cell-based; outline: as §2
Calf thymus DNA = experiment: CT-DNA binding required to produce a 50% drop in fluorescence of DNA-bound ethidium.; format: nucleic-acid assay; settings: Bos taurus
Outline: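 Ethidium displacement from calf thymus DNA in 10 mM Na2HPO4, 10 mM NaH2PO4, 1 mM EDTA, pH 7.0, containing 1.26 μM ethidium bromide and 1 μM CT-DNA. Drug added serially from ~5 mM DMSO stock; 20 °C; fluorescence excitation 546 nm, emission 595 nm. C50 = drug concentration lowering DNA-bound ethidium fluorescence by 50%, mean of three determinations.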

HT-29 = experiment: In vitro cytotoxic potency against HT-29 (human colon adenocarcinoma) cell line.; format: functional, cell-based
786-0 [5] = experiment: Percent growth of NCI cell line, renal: 786-0 exposed for 48 hr at 10e-4 concentration; format: functional, Homo sapiens
Outline: (§3)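 NCI panel cell lines exposed 48 h to 10^-8, 10^-6 and 10^-4 M drug; read-out is percent growth at each concentration.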

786-0 [6] = experiment: Percent growth of NCI cell line, renal: 786-0 exposed for 48 hr at 10e-6 concentration; format: functional, Homo sapiens; outline: as §3
786-0 [7] = experiment: Percent growth of NCI cell line, renal: 786-0 exposed for 48 hr at 10e-8 concentration; format: functional, Homo sapiens; outline: as §3
DU-145 [8] = experiment: Percent growth of NCI cell line, prostate: DU-145 exposed for 48 hr at 10e-6 concentration; format: functional, Homo sapiens; outline: as §3
DU-145 [9] = experiment: Percent growth of NCI cell line, prostate: DU-145 exposed for 48 hr at 10e-8 concentration; format: functional, Homo sapiens; outline: as §3
HCT-15 [10] = experiment: Percent growth of NCI cell line, colon: HCT-15 exposed for 48 hr at 10e-4 concentration; format: functional, Homo sapiens; outline: as §3
HCT-15 [11] = experiment: Percent growth of NCI cell line, colon: HCT-15 exposed for 48 hr at 10e-6 concentration; format: functional, Homo sapiens; outline: as §3
HCT-15 [12] = experiment: Percent growth of NCI cell line, colon: HCT-15 exposed for 48 hr at 10e-8 concentration; format: functional, Homo sapiens; outline: as §3
LOX IMVI [13] = experiment: Percent growth of NCI cell line, melanoma: LOX IMVI exposed for 48 hr at 10e-4 concentration; format: functional, Homo sapiens; outline: as §3
LOX IMVI [14] = experiment: Percent growth of NCI cell line, melanoma: LOX IMVI exposed for 48 hr at 10e-6 concentration; format: functional, Homo sapiens; outline: as §3
LOX IMVI [15] = experiment: Percent growth of NCI cell line, melanoma: LOX IMVI exposed for 48 hr at 10e-8 concentration; format: functional, Homo sapiens; outline: as §3
MCF7 [16] = experiment: Percent growth of NCI cell line, breast: MCF-7 exposed for 48 hr at 10e-4 concentration; format: functional, Homo sapiens; outline: as §3
MCF7 [17] = experiment: Percent growth of NCI cell line, breast: MCF-7 exposed for 48 hr at 10e-6 concentration; format: functional, Homo sapiens; outline: as §3
MCF7 [18] = experiment: Percent growth of NCI cell line, breast: MCF-7 exposed for 48 hr at 10e-8 concentration; format: functional, Homo sapiens; outline: as §3
NCI-H460 [19] = experiment: Percent growth of NCI cell line, lung-nsc: NCI-H460 exposed for 48 hr at 10e-4 concentration; format: functional, Homo sapiens; outline: as §3
NCI-H460 [20] = experiment: Percent growth of NCI cell line, lung-nsc: NCI-H460 exposed for 48 hr at 10e-6 concentration; format: functional, Homo sapiens; outline: as §3
NCI-H460 [21] = experiment: Percent growth of NCI cell line, lung-nsc: NCI-H460 exposed for 48 hr at 10e-8 concentration; format: functional, Homo sapiens; outline: as §3
OVCAR-4 [22] = experiment: Percent growth of NCI cell line, ovarian: OVCAR-4 exposed for 48 hr at 10e-4 concentration; format: functional, Homo sapiens; outline: as §3
OVCAR-4 [23] = experiment: Percent growth of NCI cell line, ovarian: OVCAR-4 exposed for 48 hr at 10e-6 concentration; format: functional, Homo sapiens; outline: as §3
OVCAR-4 [24] = experiment: Percent growth of NCI cell line, ovarian: OVCAR-4 exposed for 48 hr at 10e-8 concentration; format: functional, Homo sapiens; outline: as §3
SNB-19 [25] = experiment: Percent growth of NCI cell line, CNS: SNB-19 exposed for 48 hr at 10e-4 concentration; format: functional, Homo sapiens; outline: as §3
SNB-19 [26] = experiment: Percent growth of NCI cell line, CNS: SNB-19 exposed for 48 hr at 10e-6 concentration; format: functional, Homo sapiens; outline: as §3
[27] = Percent growth of NCI cell line, leucemia K562 exposed for 48 hr at 10e-4 concentration; format: functional, Homo sapiens; outline: as §3
[28] = Percent growth of NCI cell line, leucemia K562 exposed for 48 hr at 10e-6 concentration; format: functional, Homo sapiens; outline: as §3
[29] = Percent growth of NCI cell line, leucemia K562 exposed for 48 hr at 10e-8 concentration; format: functional, Homo sapiens; outline: as §3
SNB-19 [30] = experiment: Percent growth of NCI cell line, CNS: SNB-19 exposed for 48 hr at 10e-8 concentration; format: functional, Homo sapiens; outline: as §3
DU-145 [31] = experiment: Percent growth of NCI cell line, prostate: DU-145 exposed for 48 hr at 10e-4 concentration; format: functional, Homo sapiens; outline: as §3

COc1cccc2c1C(=O)c1c(O)c3c(c(O)c1C2=O)C[C@@](O)(C(=O)CO)C[C@@H]3O[C@H]1C[C@H](N)[C@H](O)[C@H](C)O1 [DOXORUBICIN]
IC50 (LoVo [1]): 2400 nM | IC50 (LoVo [2]): 9700 nM | IC50 (LoVo [3]): 24 nM | IC50 (LoVo [4]): 860 nM

COc1ccc2c(c1)c1nn(CCCN(C)C)c3ccc4c(=O)n(CCN(C)C)c(=O)n2c4c13
C50 (Calf thymus DNA): 0.037 µM | IC50 (HT-29): 37 nM

CN(C)CCn1c(=O)c2ccc3c4c(nn3CCN(C)C)c3cc([N+](=O)[O-])ccc3n(c1=O)c24
Growth (786-0 [5]): -99% | Growth (786-0 [6]): -25% | Growth (786-0 [7]): 36% | C50 (Calf thymus DNA): 0.07 µM | Growth (DU-145 [8]): -16% | Growth (DU-145 [9]): 82% | Growth (HCT-15 [10]): -89% | Growth (HCT-15 [11]): -4% | Growth (HCT-15 [12]): 68% | IC50 (HT-29): 0.98 nM | IC50 (LoVo [1]): 13 nM | IC50 (LoVo [2]): 190 nM | Growth (LOX IMVI [13]): -89% | Growth (LOX IMVI [14]): 5% | Growth (LOX IMVI [15]): 79% | Growth (MCF7 [16]): -93% | Growth (MCF7 [17]): -12% | Growth (MCF7 [18]): 81% | IC50 (LoVo [3]): 16 nM | IC50 (LoVo [4]): 520 nM | Growth (NCI-H460 [19]): -94% | Growth (NCI-H460 [20]): -19% | Growth (NCI-H460 [21]): 47% | Growth (OVCAR-4 [22]): -96% | Growth (OVCAR-4 [23]): -55% | Growth (OVCAR-4 [24]): 57% | Growth (SNB-19 [25]): -93% | Growth (SNB-19 [26]): 2% | Growth [27]: -38% | Growth [28]: 6% | Growth [29]: 82% | Growth (SNB-19 [30]): 75% | Growth (DU-145 [31]): -94%

CN(C)CCn1c(=O)c2ccc3c4c(nn3CCN3CCCCC3)c3cc(N)ccc3n(c1=O)c24
C50 (Calf thymus DNA): 0.006 µM | IC50 (HT-29): 0.17 nM

CN(C)CCn1c(=O)c2ccc3c4c(nn3CCN3CCCC3)c3cc([N+](=O)[O-])ccc3n(c1=O)c24
C50 (Calf thymus DNA): 0.048 µM | IC50 (HT-29): 1.4 nM

COc1ccc2c(c1)c1nn(CCN(C)C)c3ccc4c(=O)n(CCN(C)C)c(=O)n2c4c13
Growth (786-0 [5]): -96% | Growth (786-0 [6]): -26% | Growth (786-0 [7]): 28% | C50 (Calf thymus DNA): 0.052 µM | Growth (DU-145 [8]): -11% | Growth (DU-145 [9]): 54% | Growth (HCT-15 [10]): -80% | Growth (HCT-15 [11]): -31% | Growth (HCT-15 [12]): 36% | IC50 (HT-29): 11 nM | IC50 (LoVo [1]): 1.8 nM | IC50 (LoVo [2]): 140 nM | Growth (LOX IMVI [13]): -80% | Growth (LOX IMVI [14]): -19% | Growth (LOX IMVI [15]): 62% | Growth (MCF7 [16]): -89% | Growth (MCF7 [17]): -27% | Growth (MCF7 [18]): 49% | IC50 (LoVo [3]): 13 nM | IC50 (LoVo [4]): 290 nM | Growth (NCI-H460 [19]): -95% | Growth (NCI-H460 [20]): -60% | Growth (NCI-H460 [21]): 9% | Growth (OVCAR-4 [22]): -82% | Growth (OVCAR-4 [23]): -73% | Growth (OVCAR-4 [24]): 40% | Growth (SNB-19 [25]): -62% | Growth (SNB-19 [26]): -15% | Growth [27]: -81% | Growth [28]: -14% | Growth [29]: 47% | Growth (SNB-19 [30]): 62% | Growth (DU-145 [31]): -77%

CN(C)CCCn1c(=O)c2ccc3c4c(nn3CCCN(C)C)c3ccccc3n(c1=O)c24
C50 (Calf thymus DNA): 0.56 µM | IC50 (HT-29): 135 nM

CN(C)CCn1c(=O)c2ccc3c4c(nn3CCN3CCCC3)c3ccccc3n(c1=O)c24
C50 (Calf thymus DNA): 0.049 µM | IC50 (HT-29): 9.2 nM

CN(C)CCCn1nc2c3cc(O)ccc3n3c(=O)n(CCN(C)C)c(=O)c4ccc1c2c43
C50 (Calf thymus DNA): 0.0066 µM | IC50 (HT-29): 61 nM

CN(C)CCCn1nc2c3ccccc3n3c(=O)n(CCN(C)C)c(=O)c4ccc1c2c43
C50 (Calf thymus DNA): 0.12 µM | IC50 (HT-29): 68 nM

COc1ccc2c(c1)c1nn(CCN3CCCC3)c3ccc4c(=O)n(CCN(C)C)c(=O)n2c4c13
C50 (Calf thymus DNA): 0.065 µM | IC50 (HT-29): 0.17 nM

CN(C)CCCn1c(=O)c2ccc3c4c(nn3CCN(C)C)c3ccccc3n(c1=O)c24
C50 (Calf thymus DNA): 0.12 µM | IC50 (HT-29): 37 nM

CN(C)CCn1c(=O)c2ccc3c4c(nn3CCN3CCCCC3)c3cc([N+](=O)[O-])ccc3n(c1=O)c24
C50 (Calf thymus DNA): 0.01 µM | IC50 (HT-29): 0.21 nM

CCN(CC)CCn1c(=O)c2ccc3c4c(nn3CCN(CC)CC)c3ccccc3n(c1=O)c24
C50 (Calf thymus DNA): 0.051 µM | IC50 (HT-29): 29 nM

O=C1c2c(O)ccc(O)c2C(=O)c2c(NCCNCCO)ccc(NCCNCCO)c21
C50 (Calf thymus DNA): 0.037 µM

COc1ccc2c(c1)c1nn(CCN3CCCCC3)c3ccc4c(=O)n(CCN(C)C)c(=O)n2c4c13
Growth (786-0 [5]): -67% | Growth (786-0 [6]): -41% | Growth (786-0 [7]): 20% | C50 (Calf thymus DNA): 0.0099 µM | Growth (DU-145 [8]): -51% | Growth (DU-145 [9]): 39% | Growth (HCT-15 [10]): -61% | Growth (HCT-15 [11]): -34% | Growth (HCT-15 [12]): 24% | IC50 (HT-29): 0.04 nM | Growth (MCF7 [16]): -12% | Growth (MCF7 [17]): 4% | Growth (MCF7 [18]): 42% | Growth (NCI-H460 [19]): -57% | Growth (NCI-H460 [20]): -36% | Growth (NCI-H460 [21]): 22% | Growth (OVCAR-4 [22]): -89% | Growth (OVCAR-4 [23]): -84% | Growth (OVCAR-4 [24]): 15% | Growth (SNB-19 [25]): -54% | Growth (SNB-19 [26]): 8% | Growth [27]: -12% | Growth [28]: 12% | Growth [29]: 39% | Growth (SNB-19 [30]): 55% | Growth (DU-145 [31]): -91%

CN(C)CCn1c(=O)c2ccc3c4c(nn3CCN3CCCCC3)c3ccccc3n(c1=O)c24
C50 (Calf thymus DNA): 0.05 µM | IC50 (HT-29): 4.1 nM

— ChEMBL document CHEMBL1135709, “2,6-Di(omega-aminoalkyl)-2,5,6,7-tetrahydropyrazolo[3,4,5-mn]pyrimido[5,6,1-de]acridine-5,7-diones: novel, potent, cytotoxic, and DNA-binding agents” (J Med Chem, 2002)
